This note sets out measurements from ChEMBL document CHEMBL4715843, “NO-releasing STAT3 inhibitors suppress BRAF-mutant melanoma growth” (Eur J Med Chem, 2020).

One assay concerns HFF. Nature of the assay: Cytotoxicity against HFF assessed as inhibition of cell proliferation by MTS assay. It is filed as cell-based, Homo sapiens.
For a further assay, the system named is MCF-10A. Description: Cytotoxicity against human MCF-10A cells assessed as inhibition of cell proliferation by MTS assay. It is filed as cell-based. In general terms: Tetrazolium assays rely on reduction of a dye to a coloured formazan, in cell work by metabolically active cells.
The test system of assay [1] is A-375. Description: Cytotoxicity against human A-375 cells assessed as inhibition of cell proliferation measured after 48 hrs by MTS assay. It is filed as functional, cell-based. The following applies: A-375, 48 h. In outline:
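Cells were exposed to a dose range of inhibitor for 48 h, and viability was read by MTS assay in triplicate. GI50 was taken as the concentration giving 50% growth inhibition, averaged from three independent experiments. A375 was cultured in RPMI-1640 with Glutamax. A549 and NCI-H157 were kept in RPMI-1640, and MIA PaCa-2 and U87-MG in DMEM.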

The nature of assay [2]: Drug metabolism in pH 7.4 phosphate buffer assessed as nitric oxide release at 100 uM measured after 2 hrs by Griess reagent based colorimetric method. The method, boiled down:
(§1)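 Compound at 100 µM was held at room temperature in pH 7.4 phosphate buffer with 5 mM DTT and 2% DMSO for 2 or 48 h. Griess reagent was added, and after 30 min absorbance was read at 548 nm. NO release (mol NO/mol compound) was derived from a sodium nitrite calibration curve.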

Assay [3] is described as follows: Drug metabolism in pH 7.4 phosphate buffer assessed as nitric oxide release at 100 uM measured after 48 hrs by Griess reagent based colorimetric method. In outline:
as §1
(In general: Nitrite, measured by Griess reagent, commonly stands in for NO production.)

Assay [4] deals with T1, Signal transducer and activator of transcription 3 (Homo sapiens, UniProt P40763). Description: Displacement of FAM-labeled 5-GpYLPQTV-NH2 from recombinant GST-tagged STAT3 (unknown origin) preincubated for 30 mins followed by FAM-labeled 5-GpYLPQTV-NH2 addition and measured after 30 mins by fluorescence assay. The following applies: time 60.0 min. In outline: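 GST-STAT3 (2 µM) was bound to GST beads for 1 h at 4 °C in PBS with 0.1% β-mercaptoethanol, then washed. Bead slurry was incubated with compound dilutions (2.25% DMSO, duplicate) and FAM-GpYLPQTV-NH2 peptide. Resin was washed by vacuum filtration and fluorescence read at ex 485/em 535 nm. % displacement was set against the no-compound signal; two independent experiments.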

The test system of assay [5] is A-375. Nature of the assay: Potentiation of compound II-induced cytotoxicity against human A375 cells assessed as compound II IC50 at 12.5 uM measured after 48 hrs by MTS assay (reference value: 16.2 +/- 1.6 uM). Particulars: A-375, 48 h. It is filed as functional, cell-based.
Assay [6] is described as follows: Antiproliferative activity against human SB-590885-sensitive 451Lu cells assessed as reduction in cell viability measured after 48 hrs by MTS assay. It is filed as functional. In outline:
(§2)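 Melanoma lines were grown in RPMI-1640 with Glutamax at 37 °C and 5% CO2. The resistant 451 Lu-R and MEL 1617-R sublines were maintained with 1 µM PLX4720. Cells were incubated with vehicle or inhibitor over a dose range, and viability was read by MTS assay in triplicate.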

The target in assay [7] is T1, Signal transducer and activator of transcription 3. Description: Inhibition of STAT3 phosphorylation at Y705 residue in human SB-590885-resistant 451Lu cells measured after 12 hrs by Western blot analysis. The following applies: dose 10-25 µM. In outline:
(§3)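 451 Lu and MEL 1617 pairs, sensitive and resistant; resistant lines maintained in RPMI with 1 µM PLX4720. Treated with 10 and 25 µM for 12 h versus DMSO. Lysates (60 µg protein, 10% SDS-PAGE) immunoblotted for Ser727- and Tyr705-phospho-STAT3, total STAT3, total PAX3, with actin.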
(In western blotting, separated proteins are transferred to a membrane and probed.)

For assay [8] the target is unchanged. Description: Inhibition of STAT3 phosphorylation at S727 residue in human SB-590885-resistant 451Lu cells measured after 12 hrs by Western blot analysis. Particulars: dose 10-25 µM. The method, boiled down: as §3
The target is the same in assay [9]. Description: Inhibition of STAT3 phosphorylation at Y705 residue in human SB-590885-sensitive 451Lu cells measured after 12 hrs by Western blot analysis. Particulars: dose 10-25 µM. The method, boiled down: as §3
Assay [10] has the same target. Nature of the assay: Inhibition of STAT3 phosphorylation at S727 residue in human SB-590885-sensitive 451Lu cells measured after 12 hrs by Western blot analysis. The following applies: dose 10-25 µM. In outline: as §3
Assay [11] has the same target. Description: Inhibition of STAT3 in human SB-590885-sensitive 451Lu cells assessed as reduction in PAX3 expression measured after 12 hrs by Western blot analysis. The following applies: dose 10-25 µM. In outline:
as §3

Assay [12] has the same target. Description: Inhibition of STAT3 in human SB-590885-resistant 451Lu cells assessed as reduction in PAX3 expression measured after 12 hrs by Western blot analysis. The following applies: dose 10-25 µM. In outline:
as §3

Assay [13] shares this target. Description: Inhibition of STAT3 phosphorylation at Y705 residue in human SB-590885-resistant MEL1617 cells at 10 to 25 uM measured after 12 hrs by Western blot analysis. Particulars: dose 10-25 µM. It is filed as cell-based. In outline:
as §3

The target is the same in assay [14]. Description: Inhibition of STAT3 phosphorylation at S727 residue in human SB-590885-resistant MEL1617 cells at 10 to 25 uM measured after 12 hrs by Western blot analysis. It is filed as cell-based. The following applies: dose 10-25 µM. In outline: as §3
For assay [15] the target is unchanged. Nature of the assay: Inhibition of STAT3 phosphorylation at Y705 residue in human SB-590885-sensitive MEL1617 cells at 10 to 25 uM measured after 12 hrs by Western blot analysis. It is filed as cell-based. The following applies: dose 10-25 µM. The method, boiled down:
as §3

The target is the same in assay [16]. Description: Inhibition of STAT3 phosphorylation at S727 residue in human SB-590885-sensitive MEL1617 cells at 10 to 25 uM measured after 12 hrs by Western blot analysis. Particulars: dose 10-25 µM. It is filed as cell-based. The method, boiled down:
as §3

For assay [17] the target is unchanged. Nature of the assay: Inhibition of STAT3 in human SB-590885-sensitive MEL1617 cells assessed as reduction in PAX3 expression at 10 to 25 uM measured after 12 hrs by Western blot analysis. It is filed as cell-based. Particulars: dose 10-25 µM. The method, boiled down: as §3
For assay [18] the target is unchanged. Description: Inhibition of STAT3 in human SB-590885-resistant MEL1617 cells assessed as reduction in PAX3 expression at 10 to 25 uM measured after 12 hrs by Western blot analysis. It is filed as cell-based. Particulars: dose 10-25 µM. In outline:
as §3

For assay [19] the target is unchanged. Nature of the assay: Inhibition of STAT3 in human SB-590885-sensitive 451Lu cells assessed as reduction in STAT3 transcriptional activity measured after 12 hrs by Dual-luciferase reporter gene assay. The method, boiled down: (§4)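 Cells co-transfected with inducible STAT3-responsive firefly luciferase and constitutive Renilla luciferase constructs (40:1) using Lipofectamine 3000. After 48 h, dose series in DMSO vehicle applied for 12 h, followed by dual-luciferase readout. Firefly signal normalized to Renilla and compared with untreated cells. Run in triplicate; IC50 taken from dose–response curves.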

Assay [20] shares this target. Description: Inhibition of STAT3 in human SB-590885-resistant 451Lu cells assessed as reduction in STAT3 transcriptional activity measured after 12 hrs by Dual-luciferase reporter gene assay. The method, boiled down: as §4
The target is the same in assay [21]. Description: Inhibition of STAT3 in human SB-590885-sensitive MEL1617 cells assessed as reduction in STAT3 transcriptional activity measured after 12 hrs by Dual-luciferase reporter gene assay. It is filed as cell-based. In outline:
as §4

Assay [22] has the same target. Description: Inhibition of STAT3 in human SB-590885-resistant MEL1617 cells assessed as reduction in STAT3 transcriptional activity measured after 12 hrs by Dual-luciferase reporter gene assay. It is filed as cell-based. In outline: as §4
Assay [23] can be described thus: Antiproliferative activity against human SB-590885-resistant 451Lu cells assessed as reduction in cell viability measured after 48 hrs by MTS assay. It is filed as functional. Particulars: Homo sapiens, 451Lu, 48 h; read-out: IC50. In outline: as §2
Assay [24] can be described thus: Antiproliferative activity against human SB-590885-sensitive MEL1617 cells assessed as reduction in cell viability measured after 48 hrs by MTS assay. It is filed as functional, cell-based. Particulars: MEL1617, 48 h. The method, boiled down: as §2
The nature of assay [25]: Antiproliferative activity against human SB-590885-resistant MEL1617 cells assessed as reduction in cell viability measured after 48 hrs by MTS assay. It is filed as functional, cell-based. Particulars: Homo sapiens, MEL1617, 48 h; read-out: IC50. The method, boiled down: as §2
Another assay concerns MOLT-4. Description: Anticancer activity against human MOLT-4 cells assessed as cell growth inhibition at 10 uM measured after 48 hrs by SRB assay relative to control. It is filed as functional. Particulars: read-out: GI. The method, boiled down: (§5)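 NCI 60-cell-line screen. Cells in RPMI with 5% FBS were plated at 5,000–40,000 cells/well by doubling time and preincubated 24 h at 37 °C. Compound was added at a single 10 µM for 48 h, then cells were fixed with cold TCA (10% final) and stained with 0.4% SRB. Absorbance at 515 nm gave percent growth versus untreated control and time-zero cells.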

The next assay deals with CCRF-CEM. Description: Anticancer activity against human CCRF-CEM cells assessed as cell growth inhibition at 10 uM measured after 48 hrs by SRB assay relative to control. It is filed as functional. The following applies: read-out: GI. The method, boiled down:
as §5

In another assay the test system is T47D. Description: Anticancer activity against human T47D cells assessed as cell growth inhibition at 10 uM measured after 48 hrs by SRB assay relative to control. It is filed as functional. Particulars: read-out: GI. The method, boiled down: as §5
A further assay concerns HL-60(TB). Description: Anticancer activity against human HL-60(TB) cells assessed as cell growth inhibition at 10 uM measured after 48 hrs by SRB assay relative to control. It is filed as functional. The following applies: read-out: GI. The method, boiled down:
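NCI 60-cell-line screen, single dose 10 µM, DMSO stock diluted in complete medium with gentamicin. Cells in RPMI with 5% FBS, plated at density set by doubling time, preincubated 24 h, then exposed 48 h at 37 °C, 5% CO2. TCA fixation, SRB staining, absorbance at 515 nm. Percent growth taken relative to untreated control and time-zero cell number.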

A further assay relates to K562. Nature of the assay: Anticancer activity against human K562 cells assessed as cell growth inhibition at 10 uM measured after 48 hrs by SRB assay relative to control. It is filed as functional. Particulars: read-out: GI. The method, boiled down:
as §5

Another assay relates to RPMI-8226. Description: Anticancer activity against human RPMI-8226 cells assessed as cell growth inhibition at 10 uM measured after 48 hrs by SRB assay relative to control. It is filed as functional. Particulars: read-out: GI. In outline:
as §5

The next assay concerns A549. Description: Anticancer activity against human A549 cells assessed as cell growth inhibition at 10 uM measured after 48 hrs by SRB assay. It is filed as functional, cell-based. In outline:
as §5

A further assay relates to NCI-H522. Nature of the assay: Anticancer activity against human NCI-H522 cells assessed as cell growth inhibition at 10 uM measured after 48 hrs by SRB assay. It is filed as functional, cell-based. The method, boiled down:
as §5

The next assay deals with COLO 205. Nature of the assay: Anticancer activity against human COLO 205 cells assessed as cell growth inhibition at 10 uM measured after 48 hrs by SRB assay. It is filed as functional, cell-based. The method, boiled down: as §5

The source made the active and inactive calls. No cut-off for these calls is given here.

As usually defined, the IC50 is the midpoint of a concentration-inhibition curve.

T1 sequence (P40763 whole entry): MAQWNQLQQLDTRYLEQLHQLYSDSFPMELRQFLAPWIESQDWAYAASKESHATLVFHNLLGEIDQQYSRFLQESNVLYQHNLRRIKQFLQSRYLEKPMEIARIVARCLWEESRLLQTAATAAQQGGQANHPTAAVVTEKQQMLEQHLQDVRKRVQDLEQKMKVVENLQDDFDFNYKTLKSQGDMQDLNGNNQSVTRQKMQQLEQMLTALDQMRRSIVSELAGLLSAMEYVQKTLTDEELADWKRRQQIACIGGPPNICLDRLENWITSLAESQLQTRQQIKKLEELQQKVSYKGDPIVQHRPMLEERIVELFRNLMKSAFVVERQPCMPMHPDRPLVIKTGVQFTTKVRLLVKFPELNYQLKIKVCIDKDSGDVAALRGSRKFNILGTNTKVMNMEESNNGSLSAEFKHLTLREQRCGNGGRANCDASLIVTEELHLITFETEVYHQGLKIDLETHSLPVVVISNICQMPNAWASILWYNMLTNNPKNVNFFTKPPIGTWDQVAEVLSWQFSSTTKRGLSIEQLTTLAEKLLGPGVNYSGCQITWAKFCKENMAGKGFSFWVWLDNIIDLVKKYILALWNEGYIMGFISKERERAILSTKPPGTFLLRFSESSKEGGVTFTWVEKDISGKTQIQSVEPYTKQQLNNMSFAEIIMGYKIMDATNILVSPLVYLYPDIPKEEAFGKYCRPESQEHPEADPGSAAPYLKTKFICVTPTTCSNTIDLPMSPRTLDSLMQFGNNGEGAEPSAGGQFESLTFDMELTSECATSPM

Turning to `COc1ccc2nc(-c3ccc(Cl)cc3)cc(-c3nnc(SCC(=O)Nc4ccc(/C(C)=N\O)cc4)n3-c3ccccc3)c2c1`, the IC50 entry was “Not Active” in the assay with HFF (hff); “Not Active” in the assay on MCF-10A (mcf-10a); more than 100 µM in the assay with A-375 [1]; 6.8 µM in the assay on A-375 [5]; more than 50 µM in assay [6]; 54 µM in assay [19]. Moreover, the IC50 is 40.5 µM in assay [20]; 75 µM in [21]; 35.2 µM in [22]; more than 50 µM in assay [23]; more than 50 µM in [24]; more than 50 µM in [25]. The Drug metabolism in [2] was found to be 15%; in [3] it was 30%. Also, the inhibition result in assay [4], in [7], in assay [8], in [9], in [10] and in [11] was “inactive” each time. In addition, the inhibition result in assay [12], in [13], in assay [14], in assay [15], in assay [16] and in assay [17] was “inactive” in each case. Moreover, in assay [18], the inhibition entry is “inactive”.
As for `C=CCn1c(SCC(=O)Nc2ccc(/C(C)=N\O)cc2)nnc1-c1cc(-c2ccc(OC)cc2)nc2ccccc12`, the inhibition of growth at 10 µM in the assay on MOLT-4 is 81%; in the assay on CCRF-CEM, 81%; with T47D, 100%; in the assay on HL-60(TB), 100%; with K562 it was 81%; in the assay with RPMI-8226, 81%. Further, the “growth inhibition (GI)” value with A549, in the assay on NCI-H522 and with COLO 205 was “Active” in each case.
On to `O=C(Nc1nnc(-c2ccco2)o1)c1cc(-c2ccccc2)nc2ccccc12`, for which the IC50 with HFF (Homo sapiens, HFF, read-out: IC50) was determined as 72.2 µM; in the assay on MCF-10A (Homo sapiens, MCF-10A, read-out: IC50), 33.4 µM; in the assay on A-375 [1], 16.2 µM.
